Measured values gathered from unrelated publications.
Compare with care: the assays were run in different laboratories.
Target: Proto-oncogene tyrosine-protein kinase Src (SRC, Homo sapiens, UniProt P12931)

For `CCOC(=O)c1cc2cc(-c3cc(C(=O)NCc4ccc(C(=O)O)cc4)nn3C)ccc2[nH]1`, the remaining binding was 93% (cell-free assay, competition with immobilised ligand; 0.1 µM).
`F[C@@H]1CCN(c2nccc(-c3cnn4ncccc34)n2)C1` has a remaining binding of 100% (binding; 1 µM).
`Cc1cc(-n2nc(Cc3cc(F)cc(C(F)(F)F)c3)nc2C)ccc1C(N)=O` has a remaining binding of 95% (cell-free assay, competition with immobilised ligand; 1 µM).
For `Nc1ncc2c(n1)-c1c([nH]c3ccc(C#CC4CC4)cc13)CCCC2`, the remaining binding was 100% (binding, competition with immobilised ligand; 1 µM).
The remaining binding of `N#Cc1ccccc1CSc1nnc2c(n1)[nH]c1ccccc12` is reported as 100% (binding, competition with immobilised ligand; 10 µM).
`CNC(=O)Nc1ccc2c(c1)[C@@]1(CC2)OC(=O)N(CC(=O)N(Cc2ccc(F)cc2)[C@@H](C)C(F)(F)F)C1=O` has a remaining binding of 90% (cell-free assay, competition with immobilised ligand; 1 µM).
`C[C@H]1CCN(c2nccc(-c3cnn4ncccc34)n2)C1` has a remaining binding of 100% (binding; 1 µM).
With `O=c1nc(-c2ccccn2)sc2ccccc12` the remaining binding was 92% (cell-free assay, competition with immobilised ligand; 1 µM).
For `O=C(NCC1CCOCC1)c1n[nH]cc1NC(=O)c1c(F)cccc1F`, the remaining binding was 86% (binding, competition with immobilised ligand; 1 µM).
`COc1cnc(Nc2cccc(S(N)(=O)=O)c2)nc1N1CCN(c2ccccc2)C(=O)C1` has a remaining binding of 100% (binding, competition with immobilised ligand; 1 µM).
With `FC(F)(F)Oc1cccc(-c2cnc3ccc(-c4ccncc4)nn23)c1` the remaining binding was 56% (binding, competition with immobilised ligand; 5 µM).
For `CN(C)c1nccc(-c2cnc3ncccn23)n1`, the remaining binding was 89% (binding; 1 µM).
For `Cc1cnc(Nc2ccc(C(=O)N3CCC(N4CCCC4)CC3)cc2)nc1-c1cc2ccccc2s1`, the remaining binding was 16% (binding, competition with immobilised ligand; 1 µM).
`COc1ccnn2ncc(-c3ccnc(N(C)C)n3)c12` gave a remaining binding of 100% (binding; 1 µM).
With `COc1ccc2c(O[C@@H]3C[C@H]4C(=O)N[C@]5(C(=O)O)CC5/C=C\CCCCC[C@H](NC(=O)OC5CCCC5)C(=O)N4C3)cc(-c3csc(NC(=O)C(C)C)n3)nc2c1C` (some centres unmarked) the remaining binding was 100% (cell-free assay, competition with immobilised ligand; 1 µM).
`CN(C)c1nccc(-c2cnn3ncccc23)n1` gave a remaining binding of 100% (binding; 1 µM).
For `O=C(NCCCN1CCOCC1)c1ccc(Nc2nccc(-c3cc4ccccc4s3)n2)cc1`, the remaining binding was 100% (binding, competition with immobilised ligand; 1 µM).
